# Screens as filed in PubChem BioAssay.
# Tb hexokinase: Trypanosoma brucei hexokinase 1 inhibitors, primary screen, biochemical, G6PDH-coupled NADH absorbance, MLSCN library; hexokinase 1 [Trypanosoma brucei]; recombinant TbHK1, G6PDH-coupled NADH A340; inhibition, % at 10 µM; 220,000 compounds, 0.11% hits; AID 1430, 2008;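 active = inhibition of 50% or more in the single-dose primary screen; inactive = inhibition below 50%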
# EP2 antag: human EP2 receptor antagonists, primary screen, TR-FRET cAMP, C6 glioma cells | Prostaglandin E2 receptor EP2 subtype (Homo sapiens), P43116 | C6 glioma cells expressing human EP2; cells stimulated with saturating PGE2 | inhibition, % at 25 µM | 260,000 compounds, 0.52% hits;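 active = percent inhibition above 40 after rounding to a whole number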;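 note: rat C6 glioma host cells with rolipram phosphodiesterase inhibitor present; the protocol text gives 20 µM as final concentration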
# Target sequence (P43116 whole entry, looked up): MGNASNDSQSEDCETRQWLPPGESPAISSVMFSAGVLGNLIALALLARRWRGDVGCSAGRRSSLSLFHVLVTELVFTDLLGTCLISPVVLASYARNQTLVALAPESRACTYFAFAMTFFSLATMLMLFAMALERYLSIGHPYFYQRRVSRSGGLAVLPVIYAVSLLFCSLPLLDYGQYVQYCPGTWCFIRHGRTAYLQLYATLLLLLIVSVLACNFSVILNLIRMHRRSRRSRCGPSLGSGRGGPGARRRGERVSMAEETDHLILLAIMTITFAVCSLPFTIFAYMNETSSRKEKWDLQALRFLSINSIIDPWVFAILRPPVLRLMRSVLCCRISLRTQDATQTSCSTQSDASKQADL
# EP2 modulator: EP2 receptor modulators, cAMP readout, primary screen, cell-based, HTRF cAMP, PGE2 stimulation | Prostaglandin E2 receptor EP2 subtype (Homo sapiens), P43116 | 260,000 compounds, 0.83% hits | AID 940, 2007 | EP2-expressing cells, cAMP HTRF FRET, PGE2 co-stimulation | induction, % at 25 µM;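 active = compounds whose cAMP rise, as percent of the full-agonist control response, exceeds 60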;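 note: rat C6 glioma line stably carrying human EP2 under a CMV promoter; the protocol text gives 20 µM as final concentration; 100% = response of wells given 1 µM PGE2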
# HMGR II inh: inhibitors of E. faecalis class II HMGR, primary screen, biochemical, Enterococcus faecalis | inhibition, % at 10 µM | HMG-CoA reductase (Enterococcus faecalis, mvaE) | purified E. faecalis HMGR, NADPH absorbance 340 nm kinetic | 190,000 compounds, 0.41% hits;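 active = inhibition above a set limit, the median over all tested compounds plus 3 SD, cut at about 9.5% in these data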;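 note: enzyme runs in reverse so mevalonate oxidation gives rising NADPH absorbance; 0% = complete reaction with DMSO and 100% = background rate lacking mevalonate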
# MT stabilizer: microtubule stabilizers in HeLa cells, primary screen, imaging, high-content imaging. HeLa tubulin immunostaining HCS, 24 h; share of cells brighter than vehicle mean+2SD. % tubulin-high responders, % at 10 µM. 200,000 compounds, 0.83% hits. AID 2205, 2009;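 active = plate Z-score above 3 for both tubulin-high and condensed-nucleus cell shares, with cell loss under 80%, at 10 µM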;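 note: anti alpha tubulin signal scored within the nucleus-defined area of each cell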
# b-catenin transl: modulators of beta-catenin nuclear translocation, primary screen, imaging, HeLa cells, immunofluorescence, high-content; nuclear translocation activity, % at 5 µM; 190,000 compounds, 0.3% hits; AID 1665, 2009;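 active = nuclear translocation activity above 50% at 5 µM, with a well cell count of 50 or more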;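 note: per-cell ratio of nuclear to cytoplasmic median beta-catenin stain intensity; plate controls were DMSO negative control for no effect and GSK-3 inhibitor IX positive control for full effect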
#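 Read-out: Nuclear/cytoplasmic beta-catenin signal ratio, % activation | Assay system: Human HeLa cell line | Times: 24 h compound exposure at 37°C, 5% CO2 | Signal: Fluorescence imaging of beta-catenin antibody stain plus DAPI | Dosing: 5 µM primary, 0.02–20 µM confirmation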
# * = called active by the depositor; x = no result shown; ! = not active in a repeat. This is a sample that favours compounds with a hit; in the whole collection about 2.4% have one here.
SMILES,Tb hexokinase,EP2 antag,EP2 modulator,HMGR II inh,MT stabilizer,b-catenin transl
CCc1cc(-c2n[nH]c(C)c2-c2nc3ccccc3n2C)c(O)cc1O,-2,9,-7,-4,14*,21
CN1C(=O)N(CC(=O)NCCc2ccccc2)c2cccnc2N1C,x,4,14,x,x,x
Fc1ccc(C2=NN(c3ccccc3)C(c3ccco3)C2)cc1 (stereo not given),-3,14,52,13*,2,9
Cc1occc1C(=O)N/N=C/C(Br)=C/c1ccccc1,-17,10,-41,10*,2,-2
CCn1c(=S)[nH]c2scc(-c3cccs3)c2c1=O,-2,70*,-17,-1,3,-2
CC(C)CCC[C@@H](C)[C@@H]1CC[C@@H]2[C@H]3CC[C@H]4C[C@@H](N)CC[C@]4(C)[C@@H]3CC[C@]21C,x,41*,-17,x,x,x
CCCCOc1ccc(Br)cc1/C(C)=N/NC1=NCCN1,4,16,-27,-6,8,52*
O=C1c2ccccc2-c2c(NCCc3ccccc3)c(=O)[nH]c3cccc1c23,x,10,66*,x,x,x
CCc1nn(CC(=O)N2CCCC(C)C2)c(=O)c2cc3sccc3n12 (stereo not given),x,x,2,x,x,x
COC(=O)CC[C@@H](C)[C@@H]1CC[C@@H]2[C@H]3CC[C@H]4C[C@@H](O)CC[C@]4(C)[C@@H]3CC[C@]21C,x,42*,30,x,x,x
CCC(NC(=O)COc1ncnc2ccccc12)c1ccc(F)cc1 (stereo not given),x,12,-12,x,x,x
COC(=O)c1c(NC(=O)C(C)C)sc(C(=O)Nc2ccc(C)c(Cl)c2)c1C,x,12,-21,x,x,x
COc1ccc(C2(NCc3cc4c(cc3OC)OCCO4)CC2)cc1,x,3,-58,x,x,x
O=[N+]([O-])c1ccc(N2CCOCC2)cc1O,-16,9,-14,x,x,0
CCC(Sc1nc2ccccc2[nH]1)C(=O)Nc1cc(C)on1 (stereo not given),-6,15,25,-1,4,2
O=C(Nc1ccc(N2CCOCC2)cc1)C1(c2ccc(Cl)cc2)CCC1,0,8,-41,-4,9.9*,0
CO[C@@H]1/C=C\O[C@]2(C)Oc3c(C)c(O)c4c(O)c(c(CN5CCN(C)CC5)c(O)c4c3C2=O)NC(=O)C(C)=C/C=C\[C@@H](C)[C@@H](O)[C@H](C)[C@@H](O)[C@H](C)[C@H](OC(C)=O)[C@@H]1C,x,40*,28,x,x,x
CCN(CC)c1ccc(NC(=O)c2ccc(=O)[nH]c2)cc1S(=O)(=O)Nc1ccccc1OC,-3,13,22,6,28*,2
O=c1cc(-c2ccccc2)[nH]c2ccccc12,-21,4,5,-6,32*,193*
CC(C)(C)NC(=O)Cn1c(=S)[nH]c2ccccc21,x,17,8,x,x,x
Fc1ccc(N2CCN(Cc3c[nH]c4ccccc34)CC2)cc1,0,7,-56,x,x,1
CCOc1cc(NC(=O)C2CCCCC2)c(OCC)cc1NC(=O)c1ccccn1,-1,9,-30,-4,3,0
CCCCN(CCCC)C(=O)C1(P(=O)(c2ccccc2)c2ccccc2)CCC1,-1,6,85*,x,x,1
COc1ccc(OC)c(S(=O)(=O)Nc2ccc(Oc3ccccc3)cc2)c1,9,6,5,-5,3,0
O=C(NCc1ccccc1)C1CCN(c2cnccn2)CC1,x,6,-8,x,x,x
SMILES,Tb hexokinase,EP2 antag,EP2 modulator,HMGR II inh,MT stabilizer,b-catenin transl
CCN(CC(=O)NCc1ccc(F)cc1)Cc1cc(=O)n2ccsc2n1,-3,3,22,2,4,4
COCCN(Cc1cc2ccc(C)c(C)c2nc1Cl)C(=O)N1CCOCC1,3,7,-14,-1,2,1
Cc1cccc(/C=C/c2nc3ccccc3c(=O)[nH]2)c1,-20,3,-7,-2,26*,2
C=CCNC(=O)c1c(C(F)(F)F)nn(C)c1Cl,1,8,5,9.6*,1,1
CCn1c(SCC(=O)Nc2ccc(F)cc2)nnc1C(C)C,x,13,5,x,x,x
C=CCn1c(Cc2ccc(OC)cc2)nnc1SCC(=O)NC1CCCCC1,x,6,-35,x,x,x
